In ChEMBL document CHEMBL3808325, “Discovery and Optimization of Macrocyclic Quinoxaline-pyrrolo-dihydropiperidinones as Potent Pim-1/2 Kinase Inhibitors” (ACS Med Chem Lett, 2016):

Key:
[1] = Half life in Sprague-Dawley rat at 2 mg/kg, iv; assay type: ADME, organism-based; settings: in vivo
How it was run: (§1)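 Pharmacokinetics in male Sprague–Dawley rats. Clearance also expressed as a percentage of liver blood flow. Oral bioavailability determined.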

[2] = Oral bioavailability in Sprague-Dawley rat at 5 mg/kg; assay type: ADME, organism-based; settings: in vivo; how it was run: as §1
[3] = Apparent permeability in pig LLC-PK1 cells at 5 uM; assay type: ADME, cell-based, Sus scrofa
Mus musculus [4] = experiment: In vivo inhibition of Pim1/2-mediated BAD protein phosphorylation at Ser-112 in human KMS-12-BM cells xenografted in SCID-beige mouse measured after 6 to 16 hrs by meso scale discovery assay; assay type: functional, organism-based
How it was run: (§2)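 KMS-12-BM xenograft mice given a single oral dose of 25, 50 or 100 mg/kg. Tumor Ser-112 pBAD measured at time points through 16 h postdose. EC50 obtained by fitting all individual total plasma concentration–pBAD response data. Unbound value derived from mouse plasma fraction unbound.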

[5] = target: Serine/threonine-protein kinase pim-1 (Homo sapiens, UniProt P11309); experiment: Inhibition of human full-length Pim1 expressed in Escherichia coli assessed as phosphorylation of biotinylated BAD peptide at Ser-112 preincubated for 30 mins followed by substrate addition measured after 1 hr by HTRF assay
Chain of Serine/threonine-protein kinase pim-1 (P11309 whole entry, canonical isoform): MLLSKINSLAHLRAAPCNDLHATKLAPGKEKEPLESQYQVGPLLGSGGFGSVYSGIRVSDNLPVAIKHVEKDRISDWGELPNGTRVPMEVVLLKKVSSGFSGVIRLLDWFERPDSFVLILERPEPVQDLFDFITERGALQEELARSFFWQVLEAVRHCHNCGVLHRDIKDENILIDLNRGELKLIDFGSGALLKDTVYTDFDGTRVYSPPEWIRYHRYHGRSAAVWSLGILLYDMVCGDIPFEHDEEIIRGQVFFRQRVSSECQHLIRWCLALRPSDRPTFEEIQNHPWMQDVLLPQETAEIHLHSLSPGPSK

[6] = target: Casein kinase I isoform gamma-2 (Homo sapiens) (UniProt P78368); experiment: Inhibition of full-length human CSNK1G2 expressed in bacterial system assessed as remaining enzyme activity at 1 uM by KINOMEscan assay
How it was run: (§3)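 scanMAX KINOMEscan panel of 392 nonmutant kinases, compound tested at 1 μM. Result expressed as percent of control (POC). S(10) and S(1) scores are the fraction of kinases with POC below 10% and below 1%.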

[7] = target: T1, Serine/threonine-protein kinase pim-2 (Homo sapiens, UniProt Q9P1W9); experiment: Inhibition of human PIM2 assessed as remaining enzyme activity at 1 uM by KINOMEscan assay
How it was run: (§4)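 Profiled at 1 μM compound across a scanMAX KINOMEscan panel of 392 nonmutant kinases. Activity is reported as percent-of-control (POC). Panel-wide S(10) and S(1) selectivity scores are the fraction of kinases with POC below 10% and below 1%.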
Target sequence in this assay (Q9P1W9 whole entry, looked up): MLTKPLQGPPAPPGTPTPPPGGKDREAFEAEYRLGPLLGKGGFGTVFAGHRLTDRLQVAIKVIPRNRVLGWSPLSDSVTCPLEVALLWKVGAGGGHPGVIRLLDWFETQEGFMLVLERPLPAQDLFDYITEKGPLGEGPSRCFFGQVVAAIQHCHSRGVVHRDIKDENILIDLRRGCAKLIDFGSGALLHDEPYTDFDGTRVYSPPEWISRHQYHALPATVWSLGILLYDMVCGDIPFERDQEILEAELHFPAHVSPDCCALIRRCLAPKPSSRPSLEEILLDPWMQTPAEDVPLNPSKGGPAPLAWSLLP

[8] = Protein binding in rat assessed as as fraction unbound at 5 uM by rapid equilibrium dialysis method; assay type: ADME; settings: plasma
[9] = target: Casein kinase II subunit alpha (Homo sapiens) (UniProt P68400); experiment: Inhibition of full-length human CSNK2A1 expressed in mammalian system assessed as remaining enzyme activity at 1 uM by KINOMEscan assay; how it was run: as §3
Plasma = experiment: Free plasma concentration in SCID-beige mouse at 5 uM by LC/MS analysis; assay type: ADME, cell-free
[10] = Drug metabolism in human liver microsomes assessed as compound turnover at 1 uM incubated for 30 mins; assay type: ADME; settings: read-out: Drug metabolism
[11] = target: Serine/threonine-protein kinase pim-3 (Homo sapiens) (UniProt Q86V86); experiment: Inhibition of human PIM3 assessed as remaining enzyme activity at 1 uM by KINOMEscan assay; how it was run: as §4
[12] = target: T1, Serine/threonine-protein kinase pim-2; experiment: Inhibition of human full-length Pim2 expressed in Escherichia coli assessed as phosphorylation of biotinylated BAD peptide at Ser 112 preincubated for 30 mins followed by substrate addition measured after 1 hr by HTRF assay
How it was run: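 Cell-free kinase assay using recombinant Pim-1 or Pim-2. Read-out is phosphorylation of a short BAD peptide sequence spanning Ser-112.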
Target sequence in this assay (Q9P1W9 whole entry): as the sequence (Q9P1W9 whole entry, looked up) above

Mus musculus [13] = experiment: In vivo inhibition of Pim1/2-mediated BAD protein phosphorylation at Ser-112 in human KMS-12-BM cells xenografted in SCID-beige mouse assessed as pBAD level at 100 mg/kg, po administered as single dose measured after 16 hrs by meso scale discovery assay; assay type: functional; design: scale not given: the % may be the effect or the level left; how it was run: as §2
[14] = target: Serine/threonine-protein kinase PIM (Homo sapiens, UniProt P11309+Q9P1W9+Q86V86); experiment: Inhibition of Pim1/2 in human KMS-12-BM cells assessed as phosphorylation of full-length BAD protein at Ser-112 incubated for 110 mins by flow cytometric analysis in presence of 20% FBS; assay type: cell-based
How it was run: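 Cell assay in KMS-12-BM, a multiple myeloma line with relatively high endogenous Pim-1/2. Pim-dependent phosphorylation of full-length endogenous BAD at Ser-112 measured.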

[15] = target: Myosin light chain kinase family member 4 (Homo sapiens) (UniProt Q86YV6); experiment: Inhibition of human MYLK4 assessed as remaining enzyme activity at 1 uM by KINOMEscan assay; how it was run: as §3
Chain of Myosin light chain kinase family member 4 (Homo sapiens) (Q86YV6 whole entry): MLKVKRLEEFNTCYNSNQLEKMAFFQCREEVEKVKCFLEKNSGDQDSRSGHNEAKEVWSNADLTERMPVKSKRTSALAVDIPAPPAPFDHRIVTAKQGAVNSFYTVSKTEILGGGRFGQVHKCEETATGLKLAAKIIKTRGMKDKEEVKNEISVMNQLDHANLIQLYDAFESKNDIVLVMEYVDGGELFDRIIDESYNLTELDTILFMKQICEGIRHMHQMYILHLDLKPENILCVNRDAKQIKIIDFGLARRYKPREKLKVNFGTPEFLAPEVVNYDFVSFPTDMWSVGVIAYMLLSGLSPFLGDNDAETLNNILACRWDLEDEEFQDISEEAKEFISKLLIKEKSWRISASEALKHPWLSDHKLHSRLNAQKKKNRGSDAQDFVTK

Mus musculus [16] = experiment: In vivo inhibition of Pim1/2-mediated BAD protein phosphorylation at Ser-112 in human KMS-12-BM cells xenografted in SCID-beige mouse assessed as pBAD level at 50 mg/kg, po administered as single dose measured after 16 hrs by meso scale discovery assay; assay type: functional; design: scale not given: the % may be the effect or the level left; how it was run: as §2
[17] = Clearance in Sprague-Dawley rat at 2 mg/kg, iv; assay type: ADME, organism-based; settings: in vivo; how it was run: as §1
[18] = Drug metabolism in rat liver microsomes assessed as compound turnover at 1 uM incubated for 30 mins; assay type: ADME; settings: read-out: Drug metabolism
Mus musculus [19] = experiment: Toxicity in human KMS-12-BM cells xenografted SCID-beige mouse assessed as drug tolerability at 10 to 100 mg/kg, po qd; assay type: organism-based; settings: in vivo
How it was run: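 Tolerability followed in KMS-12-BM xenograft mice given oral doses once daily at 10, 25, 50 or 100 mg/kg over a 16-day efficacy study. Body weight monitored throughout.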

KMS-12-BM = experiment: Antitumor activity against human KMS-12-BM cells xenografted in orally dosed SCID-beige mouse administered as qd relative to vehicle control; assay type: functional, organism-based
How it was run: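 Mouse KMS-12-BM xenograft efficacy study running 16 days. Oral dosing once daily at 10, 25, 50 or 100 mg/kg. Tumor volume compared with vehicle-treated controls.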

Rattus norvegicus = experiment: Clearance in Sprague-Dawley rat at 2 mg/kg, iv relative to hepatic blood flow; assay type: ADME, organism-based, Liver; settings: in vivo; how it was run: as §1
[20] = target: Homeodomain-interacting protein kinase 2 (Homo sapiens) (UniProt Q9H2X6); experiment: Inhibition of human HIPK2 assessed as remaining enzyme activity at 1 uM by KINOMEscan assay; how it was run: as §3
[21] = target: Casein kinase I isoform alpha-like (Homo sapiens) (UniProt Q8N752); experiment: Inhibition of full-length human CSNK1A1L expressed in bacterial system assessed as remaining enzyme activity at 1 uM by KINOMEscan assay; how it was run: as §3
Chain of Casein kinase I isoform alpha-like (Homo sapiens) (Q8N752 whole entry, canonical isoform): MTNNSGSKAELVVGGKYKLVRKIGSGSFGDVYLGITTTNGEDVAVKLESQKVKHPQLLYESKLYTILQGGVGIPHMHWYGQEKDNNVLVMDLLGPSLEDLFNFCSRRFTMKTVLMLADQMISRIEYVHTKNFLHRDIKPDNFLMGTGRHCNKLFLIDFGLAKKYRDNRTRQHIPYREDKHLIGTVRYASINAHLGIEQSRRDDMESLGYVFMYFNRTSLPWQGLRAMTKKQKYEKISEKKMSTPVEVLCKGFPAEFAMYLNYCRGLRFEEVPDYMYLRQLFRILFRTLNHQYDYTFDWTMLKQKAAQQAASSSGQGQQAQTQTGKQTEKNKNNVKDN

[22] = target: Homeodomain-interacting protein kinase 3 (Homo sapiens) (UniProt Q9H422); experiment: Inhibition of human HIPK3 assessed as remaining enzyme activity at 1 uM by KINOMEscan assay; how it was run: as §3
Chain of Homeodomain-interacting protein kinase 3 (Homo sapiens) (Q9H422 whole entry, looked up): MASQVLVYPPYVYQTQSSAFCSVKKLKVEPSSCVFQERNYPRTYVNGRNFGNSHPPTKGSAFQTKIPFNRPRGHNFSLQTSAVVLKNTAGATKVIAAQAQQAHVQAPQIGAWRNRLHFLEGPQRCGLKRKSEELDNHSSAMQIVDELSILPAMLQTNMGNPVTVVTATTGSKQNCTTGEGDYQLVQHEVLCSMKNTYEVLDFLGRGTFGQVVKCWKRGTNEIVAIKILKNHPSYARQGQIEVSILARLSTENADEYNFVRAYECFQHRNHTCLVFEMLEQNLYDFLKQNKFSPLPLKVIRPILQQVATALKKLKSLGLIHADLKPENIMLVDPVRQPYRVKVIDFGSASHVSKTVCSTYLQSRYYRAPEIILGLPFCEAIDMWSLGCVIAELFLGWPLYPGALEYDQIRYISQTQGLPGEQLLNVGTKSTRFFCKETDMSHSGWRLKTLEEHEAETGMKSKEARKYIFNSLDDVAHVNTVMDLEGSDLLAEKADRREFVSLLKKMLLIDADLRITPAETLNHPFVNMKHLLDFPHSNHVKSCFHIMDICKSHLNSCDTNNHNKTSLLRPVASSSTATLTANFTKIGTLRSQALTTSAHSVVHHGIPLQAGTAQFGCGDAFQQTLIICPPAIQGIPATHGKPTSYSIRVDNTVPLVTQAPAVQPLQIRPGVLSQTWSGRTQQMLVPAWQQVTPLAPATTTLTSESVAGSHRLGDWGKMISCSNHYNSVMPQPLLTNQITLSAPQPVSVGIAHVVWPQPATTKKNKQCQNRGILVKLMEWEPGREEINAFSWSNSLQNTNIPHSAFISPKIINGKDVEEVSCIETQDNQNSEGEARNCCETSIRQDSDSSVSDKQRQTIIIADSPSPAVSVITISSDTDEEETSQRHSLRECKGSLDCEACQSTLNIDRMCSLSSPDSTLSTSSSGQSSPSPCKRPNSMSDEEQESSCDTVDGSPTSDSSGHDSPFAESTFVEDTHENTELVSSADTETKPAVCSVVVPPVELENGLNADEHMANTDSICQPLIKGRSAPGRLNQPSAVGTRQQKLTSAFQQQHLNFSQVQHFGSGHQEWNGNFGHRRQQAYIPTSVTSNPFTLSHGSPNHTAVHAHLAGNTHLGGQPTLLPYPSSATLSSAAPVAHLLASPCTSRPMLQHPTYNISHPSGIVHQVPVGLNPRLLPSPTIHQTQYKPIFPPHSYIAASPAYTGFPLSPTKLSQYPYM

[23] = target: Mitogen-activated protein kinase 15 (Homo sapiens) (UniProt Q8TD08); experiment: Inhibition of human MAPK15 assessed as remaining enzyme activity at 1 uM by KINOMEscan assay; how it was run: as §3
Chain of Mitogen-activated protein kinase 15 (Homo sapiens) (Q8TD08 whole entry): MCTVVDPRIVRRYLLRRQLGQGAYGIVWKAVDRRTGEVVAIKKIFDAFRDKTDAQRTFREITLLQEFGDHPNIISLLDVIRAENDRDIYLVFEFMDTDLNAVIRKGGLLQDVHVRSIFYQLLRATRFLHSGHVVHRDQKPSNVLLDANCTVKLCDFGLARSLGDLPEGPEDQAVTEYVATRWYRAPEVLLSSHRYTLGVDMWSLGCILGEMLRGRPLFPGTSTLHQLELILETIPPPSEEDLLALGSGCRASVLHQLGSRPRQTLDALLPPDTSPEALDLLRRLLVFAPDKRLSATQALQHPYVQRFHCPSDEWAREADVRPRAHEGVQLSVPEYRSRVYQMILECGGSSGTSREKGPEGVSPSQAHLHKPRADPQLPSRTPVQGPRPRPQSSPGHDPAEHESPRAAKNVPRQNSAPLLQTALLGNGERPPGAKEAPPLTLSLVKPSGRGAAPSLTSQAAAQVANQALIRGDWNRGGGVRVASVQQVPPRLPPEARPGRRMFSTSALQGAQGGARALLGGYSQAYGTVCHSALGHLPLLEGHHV

[24] = Fraction unbound in SCID-beige mouse plasma at 5 uM by LC/MS analysis; assay type: ADME, cell-free
[25] = target: Dual specificity tyrosine-phosphorylation-regulated kinase 1B (Homo sapiens) (UniProt Q9Y463); experiment: Inhibition of human DYRK1B assessed as remaining enzyme activity at 1 uM by KINOMEscan assay; how it was run: as §3
Chain of Dual specificity tyrosine-phosphorylation-regulated kinase 1B (Homo sapiens) (Q9Y463 whole entry, looked up): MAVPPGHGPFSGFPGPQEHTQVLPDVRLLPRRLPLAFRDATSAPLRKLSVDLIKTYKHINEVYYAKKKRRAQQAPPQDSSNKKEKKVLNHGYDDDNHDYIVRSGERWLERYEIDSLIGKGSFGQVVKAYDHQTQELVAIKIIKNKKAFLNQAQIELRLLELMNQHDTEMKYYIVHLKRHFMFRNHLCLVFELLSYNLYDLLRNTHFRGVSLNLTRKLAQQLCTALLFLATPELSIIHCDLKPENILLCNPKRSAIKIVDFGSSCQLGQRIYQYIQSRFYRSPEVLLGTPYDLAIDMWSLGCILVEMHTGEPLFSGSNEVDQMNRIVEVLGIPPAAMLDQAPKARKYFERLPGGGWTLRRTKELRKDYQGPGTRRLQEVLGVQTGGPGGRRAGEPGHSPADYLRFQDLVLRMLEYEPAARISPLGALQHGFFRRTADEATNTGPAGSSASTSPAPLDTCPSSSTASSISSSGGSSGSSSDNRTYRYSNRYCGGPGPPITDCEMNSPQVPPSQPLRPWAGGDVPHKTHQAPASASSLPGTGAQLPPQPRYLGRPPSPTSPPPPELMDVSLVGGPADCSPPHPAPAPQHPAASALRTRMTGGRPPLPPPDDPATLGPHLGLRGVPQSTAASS

[26] = Cytotoxicity against human KMS-12-BM cells after 72 hrs by cell titer-glo luminescence assay; assay type: functional, cell-based
[27] = target: Dual specificity protein kinase CLK2 (Homo sapiens) (UniProt P49760); experiment: Inhibition of human CLK2 assessed as remaining enzyme activity at 1 uM by KINOMEscan assay; how it was run: as §3
Chain of Dual specificity protein kinase CLK2 (Homo sapiens) (P49760 whole entry, looked up): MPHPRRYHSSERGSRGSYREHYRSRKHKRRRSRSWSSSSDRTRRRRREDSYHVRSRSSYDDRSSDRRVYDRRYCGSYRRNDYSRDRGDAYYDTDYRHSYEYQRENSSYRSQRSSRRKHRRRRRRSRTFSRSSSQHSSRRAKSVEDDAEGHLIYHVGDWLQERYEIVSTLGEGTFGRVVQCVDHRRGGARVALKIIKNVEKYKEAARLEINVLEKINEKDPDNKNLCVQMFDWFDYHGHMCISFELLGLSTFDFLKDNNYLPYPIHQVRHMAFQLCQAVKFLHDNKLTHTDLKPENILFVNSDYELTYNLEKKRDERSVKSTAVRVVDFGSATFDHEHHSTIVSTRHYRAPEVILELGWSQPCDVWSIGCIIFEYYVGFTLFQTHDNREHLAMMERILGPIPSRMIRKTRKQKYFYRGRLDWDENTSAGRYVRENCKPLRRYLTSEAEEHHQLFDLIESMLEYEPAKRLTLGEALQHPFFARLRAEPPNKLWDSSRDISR

## Cc1nc2cccc3c2nc1N[C@H](C)/C=C\C[C@H]1CNC(=O)c2cc-3[nH]c21
[1]
  half-life: 4 h
[2]
  bioavailability: 48%
[3]
  Papp at 5 µM: 290 nm/s
Mus musculus [4]
  Activity: Dose-dependent effect
  EC50: 3.6 µM
[5]
  IC50: 0.0003 µM
[6]
  Activity: < 10%
[7]
  Activity: < 10%
[8]
  fraction unbound at 5 µM: 0.007
[9]
  Activity: < 10%
Plasma
  Cp(f): 0.03 µM
[10]
  metabolised at 0.5 h, 1 µM: 24%
[11]
  Activity: < 10%
[12]
  IC50: 0.0005 µM
Mus musculus [13]
  Activity: 53%
[14]
  IC50: 0.025 µM
[15]
  Activity: < 10%
Mus musculus [16]
  Activity: 8%
[17]
  clearance: 0.47 L/h/kg
[18]
  metabolised at 0.5 h, 1 µM: 39%
Mus musculus [19]
  Activity: Non-toxic
KMS-12-BM
  TGI: Dose-dependent effect
Rattus norvegicus
  CL: 14%
[20]
  Activity: < 10%
[21]
  Activity: < 10%
[22]
  Activity: < 10%
[23]
  Activity: < 10%
[24]
  fraction unbound at 5 µM: 0.0084
[25]
  Activity: < 10%
[26]
  IC50: 0.151 µM
[27]
  Activity: < 10%
